According to ChEMBL document CHEMBL1649418, “Pyrimidine derivatives as potent and selective A3 adenosine receptor antagonists” (J Med Chem, 2011):
pKi: −log10 of the molar value.

What was measured:
[1] = biological target: T1, Adenosine receptor A2b (Homo sapiens) (UniProt P29275); assay: Displacement of [3H]DPCPX from human adenosine A2B receptor expressed in HEK293 cells at 0.1 uM by liquid scintillation counting; format: cell-based
T1 sequence (whole entry): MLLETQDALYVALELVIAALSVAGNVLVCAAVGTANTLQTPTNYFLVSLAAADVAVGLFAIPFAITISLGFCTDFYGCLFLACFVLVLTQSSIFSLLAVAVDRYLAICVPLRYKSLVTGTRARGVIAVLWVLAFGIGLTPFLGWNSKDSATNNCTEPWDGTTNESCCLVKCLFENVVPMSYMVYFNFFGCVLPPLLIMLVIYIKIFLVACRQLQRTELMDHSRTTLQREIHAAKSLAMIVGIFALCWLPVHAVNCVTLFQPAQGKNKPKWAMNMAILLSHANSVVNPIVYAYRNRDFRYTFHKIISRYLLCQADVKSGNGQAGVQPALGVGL
How it was run: (§1)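 HEK-293 membranes (18 μg) were incubated with [3H]DPCPX (35 nM) at 25 °C for 30 min, with six concentrations from 0.1 nM to 1 μM. Nonspecific binding was defined with 400 μM NECA. Filters were washed six times with ice-cold buffer and counted by scintillation. Ki (Cheng–Prusoff) is mean ± SEM, n=3; % displacement at 0.1 μM is n=2.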

Adenosine receptor A2a [2] = biological target: T2, Adenosine receptor A2a (Homo sapiens, UniProt P29274); assay: Displacement of [3H][…] from human adenosine A2A receptor expressed in human HeLa cells at 0.1 uM by liquid scintillation counting; format: cell-based
How it was run: (§2)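 Nonspecific binding was defined with 50 μM NECA. Filters were washed four times with ice-cold buffer, then counted by scintillation. Ki (Cheng–Prusoff) is mean ± SEM, n=3; % displacement at 0.1 μM is n=2.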

[3] = biological target: T1, Adenosine receptor A2b (Homo sapiens); assay: Displacement of [3H]DPCPX from human adenosine A2B receptor expressed in HEK293 cells at 1 uM by liquid scintillation counting; format: cell-based
[4] = biological target: T3, Adenosine receptor A3 (Homo sapiens) (UniProt P0DMS8); assay: Displacement of [3H]NECA from human adenosine A3 receptor expressed in human HeLa cells at 0.1 uM by liquid scintillation counting; format: cell-based
T3 sequence (whole entry): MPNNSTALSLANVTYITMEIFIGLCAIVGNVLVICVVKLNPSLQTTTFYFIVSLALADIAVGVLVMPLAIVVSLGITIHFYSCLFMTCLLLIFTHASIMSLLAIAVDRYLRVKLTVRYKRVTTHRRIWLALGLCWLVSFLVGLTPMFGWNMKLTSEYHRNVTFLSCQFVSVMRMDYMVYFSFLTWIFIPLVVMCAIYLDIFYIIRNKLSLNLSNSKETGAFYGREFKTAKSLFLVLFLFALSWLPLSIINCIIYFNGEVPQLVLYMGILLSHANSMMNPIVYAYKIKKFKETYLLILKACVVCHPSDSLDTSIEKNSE
How it was run: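 HeLa membranes (90 μg) carrying hA3AR were incubated with [3H]NECA (30 nM) at 25 °C for 180 min, with six concentrations from 0.1 nM to 1 μM. Nonspecific binding was defined with 100 μM R-PIA. Filters were washed six times and counted by scintillation. Ki (Cheng–Prusoff) is mean ± SEM, n=3; % displacement at 0.1 μM is n=2.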

[5] = biological target: T3, Adenosine receptor A3 (Homo sapiens); assay: Displacement of [3H]NECA from human adenosine A3 receptor expressed in human HeLa cells at 1 uM by liquid scintillation counting; format: cell-based
Adenosine receptor A2a [6] = biological target: T2, Adenosine receptor A2a; assay: Displacement of [3H][…] from human adenosine A2A receptor expressed in human HeLa cells at 1 uM by liquid scintillation counting; format: cell-based
Adenosine receptor A1 = biological target: T4, Adenosine receptor A1 (Homo sapiens, UniProt P30542); assay: Displacement of [3H]DPCPX from human adenosine A1 receptor expressed in CHO cells by liquid scintillation counting; format: cell-based
T4 sequence (P30542 whole entry): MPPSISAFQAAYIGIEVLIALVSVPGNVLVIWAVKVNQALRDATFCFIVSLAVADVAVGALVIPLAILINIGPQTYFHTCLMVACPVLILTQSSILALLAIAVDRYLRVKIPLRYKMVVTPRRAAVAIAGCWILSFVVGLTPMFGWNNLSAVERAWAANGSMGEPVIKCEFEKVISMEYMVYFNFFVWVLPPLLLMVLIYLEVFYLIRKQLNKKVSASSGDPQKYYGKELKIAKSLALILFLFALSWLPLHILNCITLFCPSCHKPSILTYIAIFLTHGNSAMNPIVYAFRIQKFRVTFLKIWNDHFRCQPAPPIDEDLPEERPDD
How it was run: (§3)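 Transfected CHO cell membranes (15 μg) were incubated with [3H]DPCPX at 25 °C for 60 min, with six test concentrations from 0.1 nM to 1 μM. Nonspecific binding was defined with 10 μM R-PIA. Filters were washed four times with ice-cold buffer before scintillation counting. Ki (Cheng–Prusoff) is mean ± SEM, n=3; % displacement at 0.1 μM is n=2.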

Adenosine receptor A2a [7] = biological target: T2, Adenosine receptor A2a; assay: Displacement of [3H][…] from human adenosine A2A receptor expressed in human HeLa cells by liquid scintillation counting; format: cell-based; how it was run: as §2
Adenosine receptor A3 = biological target: T5, Adenosine receptor A3 (Homo sapiens, UniProt P0DMS8); assay: Displacement of [3H]NECA from human adenosine A3 receptor expressed in human HeLa cells by liquid scintillation counting; format: cell-based; details: read-out: Ki
T5 sequence (P0DMS8 whole entry): T3 sequence (whole entry)
How it was run: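 HeLa membranes (90 μg) carrying hA3AR were incubated with [3H]NECA (30 nM) at 25 °C for 180 min, with six concentrations from 0.1 nM to 1 μM. Nonspecific binding was defined with 100 μM R-PIA. Filters were washed six times and counted by scintillation.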

Adenosine receptor A2b = biological target: T6, Adenosine receptor A2b (Homo sapiens, UniProt P29275); assay: Displacement of [3H]DPCPX from human adenosine A2B receptor expressed in HEK293 cells by liquid scintillation counting; format: cell-based; how it was run: as §1
T6 sequence (P29275 whole entry): T1 sequence (whole entry)

[8] = biological target: T7, Adenosine receptor A1 (Homo sapiens) (UniProt P30542); assay: Displacement of [3H]DPCPX from human adenosine A1 receptor expressed in CHO cells at 0.1 uM by liquid scintillation counting; format: cell-based; how it was run: as §3
T7 sequence (whole entry): T4 sequence (P30542 whole entry)

[9] = biological target: T3, Adenosine receptor A3 (Homo sapiens); assay: Antagonist activity at human adenosine A3 receptor expressed in human HeLa cells assessed as inhibition of forskolin-stimulated cAMP production by enzyme immunoassay; format: functional, cell-based
How it was run: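 Intact cells expressing hA3AR were stimulated with 10 μM forskolin, and receptor activation was induced with 0.1 μM NECA. Antagonist concentration-response curves were run against the NECA-induced cAMP decrease, with cAMP measured by enzyme immunoassay. K_B was derived from IC50, agonist concentration, agonist EC50 and curve slope. Data are mean ± SEM of two separate experiments.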

T2 sequence (P29274 whole entry): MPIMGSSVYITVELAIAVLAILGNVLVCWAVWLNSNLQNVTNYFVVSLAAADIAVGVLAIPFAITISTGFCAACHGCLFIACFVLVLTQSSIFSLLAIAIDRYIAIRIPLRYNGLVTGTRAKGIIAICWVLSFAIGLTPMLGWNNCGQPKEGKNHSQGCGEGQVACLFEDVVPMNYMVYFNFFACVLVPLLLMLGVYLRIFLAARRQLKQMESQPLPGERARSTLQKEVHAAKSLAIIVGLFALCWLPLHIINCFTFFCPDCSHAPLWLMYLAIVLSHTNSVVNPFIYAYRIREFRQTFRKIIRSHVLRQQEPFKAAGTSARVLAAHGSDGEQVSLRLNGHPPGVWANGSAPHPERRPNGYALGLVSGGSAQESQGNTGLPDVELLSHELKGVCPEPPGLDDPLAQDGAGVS

Compound | inhibition [1] | pKi (Adenosine receptor A1) | pKi (Adenosine receptor A2a [7]) | pKi (Adenosine receptor A3) | pKi (Adenosine receptor A2b) | other results
CCCC(=O)Nc1nc(-c2ccccc2)cc(-c2ccccc2)n1 | 14% | – | – | – | – | inhibition (Adenosine receptor A2a [2]): 3%; inhibition [3]: 54%; inhibition [4]: 17%; inhibition [5]: 38%; inhibition (Adenosine receptor A2a [6]): 7%
CCC(=O)Nc1cc(-c2ccc3c(c2)OCO3)nc(-c2ccc3c(c2)OCO3)n1 | – | 8.28 | 5.59 | 7.84 | 5.78 | –
CCC(=O)Nc1cc(-c2ccc(Cl)cc2)nc(-c2ccc(Cl)cc2)n1 | 3% | – | – | 7.60 | – | inhibition (Adenosine receptor A2a [2]): 20%; inhibition [8]: 16%; Kb [9]: 3.88 nM
CCCC(=O)Nc1cc(-c2ccc(OC)cc2)nc(-c2ccc(OC)cc2)n1 | 1% | – | – | 7.96 | – | inhibition (Adenosine receptor A2a [2]): 4%; inhibition [8]: 8%; Kb [9]: 1.57 nM
COc1ccc(-c2cc(NC(C)=O)nc(-c3ccc(OC)cc3OC)n2)c(OC)c1 | 2% | – | – | 8.27 | – | inhibition (Adenosine receptor A2a [2]): 6%; inhibition [8]: 1%; Kb [9]: 3.85 nM
CC(=O)Nc1cc(-c2ccc3c(c2)OCO3)nc(-c2ccc3c(c2)OCO3)n1 | 2% | 7.75 | 5.48 | 8.48 | – | –
CCC(=O)Nc1cc(-c2ccc(OC)cc2)nc(-c2ccc(OC)cc2)n1 | 3% | – | – | 8.44 | – | inhibition (Adenosine receptor A2a [2]): 1%; inhibition [8]: 8%; Kb [9]: 1.4 nM
CC(C)C(=O)Nc1nc(-c2ccccc2)cc(-c2ccccc2)n1 | – | – | – | – | – | inhibition [3]: 79%; inhibition [5]: 45%; inhibition (Adenosine receptor A2a [6]): 44%
CC(=O)Nc1cc(-c2ccc(C)cc2)nc(-c2ccc(C)cc2)n1 | 2% | – | – | 8.36 | – | inhibition (Adenosine receptor A2a [2]): 8%; inhibition [8]: 2%; Kb [9]: 3.56 nM
CC(C)(C)CC(=O)Nc1cc(-c2ccccc2)nc(-c2ccccc2)n1 | – | – | – | – | – | inhibition [3]: 4%; inhibition [5]: 39%; inhibition (Adenosine receptor A2a [6]): 32%
CCCC(=O)Nc1nc(-c2ccsc2)cc(-c2ccsc2)n1 | 12% | 7.07 | 5.34 | – | – | inhibition [4]: 2%
CCC(=O)Nc1nc(-c2ccsc2)cc(-c2ccsc2)n1 | – | 6.44 | 5.72 | 5.89 | 5.49 | –
CCCC(=O)Nc1cc(-c2ccc(F)cc2)nc(-c2ccc(F)cc2)n1 | 2% | 7.08 | 5.74 | 7.46 | – | –

Continued, in another order:

inhibition [1] | pKi (Adenosine receptor A1) | pKi (Adenosine receptor A2a [7]) | pKi (Adenosine receptor A3) | pKi (Adenosine receptor A2b) | Compound | other results
– | 7.65 | 7.07 | 7.34 | 7.12 | CCC(=O)Nc1cc(-c2ccccc2)nc(-c2ccccc2)n1 | –
– | 7.50 | 6.26 | 6.27 | 7.37 | CCC(=O)Nc1nc(-c2ccccc2)cc(-c2ccccc2)n1 | –
– | 7.32 | 6.37 | 6.55 | 6.51 | CCC(=O)Nc1nc(-c2ccccc2F)cc(-c2ccccc2F)n1 | –
– | 7.39 | 8.09 | 8.52 | 7.92 | CC(=O)Nc1cc(-c2ccco2)nc(-c2ccco2)n1 | –
– | 6.30 | 6.74 | 5.35 | 6.43 | CCC(=O)Nc1nc(-c2ccc(SC)cc2)cc(-c2ccc(SC)cc2)n1 | –
– | 7.40 | 7.20 | 7.19 | 6.78 | CCC(=O)Nc1cc(-c2ccsc2)nc(-c2ccsc2)n1 | –
– | 7.81 | 8.19 | 8.21 | 7.69 | CCC(=O)Nc1cc(-c2ccco2)nc(-c2ccco2)n1 | –
3% | 6.59 | 6.70 | – | – | CCCC(=O)Nc1nc(-c2cccs2)cc(-c2cccs2)n1 | inhibition [4]: 24%
1% | 7.19 | 6.26 | – | – | CCCC(=O)Nc1cc(-c2ccoc2)nc(-c2ccoc2)n1 | inhibition [4]: 3%
– | 8.67 | 6.71 | 6.77 | – | O=C(Nc1nc(-c2ccccc2)cc(-c2ccccc2)n1)C1CCCC1 | inhibition [3]: 52%
– | 6.88 | 7.08 | 7.90 | 7.31 | CCC(=O)Nc1cc(-c2ccoc2)nc(-c2ccoc2)n1 | –
1% | 7.08 | 6.37 | 7.92 | – | CCC(=O)Nc1cc(-c2ccc(F)cc2)nc(-c2ccc(F)cc2)n1 | –
6% | 7.63 | 6.19 | – | – | CCCC(=O)Nc1nc(-c2ccccc2F)cc(-c2ccccc2F)n1 | inhibition [4]: 15%
– | – | 7.13 | 8.00 | 6.52 | CC(=O)Nc1cc(-c2ccoc2)nc(-c2ccoc2)n1 | inhibition [8]: 1%
8% | 7.48 | 6.82 | 7.64 | – | CCCC(=O)Nc1cc(-c2cccs2)nc(-c2cccs2)n1 | –
16% | 7.50 | 6.99 | 6.80 | – | CCC(=O)Nc1cc(-c2ccccc2F)nc(-c2ccccc2F)n1 | –
17% | 7.48 | 6.94 | 7.66 | – | CCC(=O)Nc1cc(-c2cccs2)nc(-c2cccs2)n1 | –
– | 8.11 | 8.24 | 8.00 | 7.79 | CCCC(=O)Nc1cc(-c2ccco2)nc(-c2ccco2)n1 | –
